A selection: hits, their analogues and other compounds. The true share with any hit is near 3.5%.
FN deposition inh = fibronectin deposition inhibition. AH1F fibroblasts, Alexa488-fibronectin deposition fluorescence, overnight. inhibition, % at 12.6 µM. 350,000 tested, 0.086% active. AID 743247;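 active means mean inhibition across replicates of 30% or more, regardless of how many single replicates reach that level; inconclusive means mean under 30% yet at least half of replicates reach 30%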;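 further: positive control wells lacked labelled fibronectin entirely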
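Test system: AH1F fibroblast monolayer depositing Alexa488-labelled fibronectin into matrix. Input: 10000 cells per well. Technique: fluorescence, ex 485 nm, em 525 nm. Buffer or medium: DMEM plus 2% serum, read in PBS. Timing: 1 h cell adhesion before compound, then overnight fibronectin incubation. Compound: single dose, pinned. Read-out basis: inhibition from reduced deposited-fibronectin fluorescence.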
Env fusion inh = blocks HIV Env-driven cell-cell fusion | 360,000 tested, 1.1% active | inhibition, % at 12.3 µM | HeLa-JRFL Env/CEM21 cell fusion, luciferase | AID 651610;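 active means mean replicate inhibition score of at least 50 and every replicate individually at or above 50; inconclusive means only one of the two criteria met; inactive means mean below 50 and not all replicates reaching 50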;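 further: 0% = plate neutral controls and 100% = maraviroc near 300 nM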
PglD DTNB = inhibitors of Campylobacter jejuni PglD acetyltransferase; purified PglD enzyme, DTNB colorimetric CoA detection; inhibition, % at 12.5 µM; 360,000 tested, 0.098% active; AID 602405; in the data active means inhibition above about 16%, passing the limit was not always enough; inconclusive means no clear call, values can overlap the other calls
DENV2 CPE = DENV2-induced cell death inhibition; DENV2-infected cells, cytopathic effect rescue, plate reader; CPE inhibition, % at 9.99 µM; 350,000 tested, 1.7% active; AID 651640; in the data active means CPE inhibition above about 20%, passing the limit was not always enough; inconclusive means no clear call, values can overlap the other calls; tested in BHK-21 cells;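 further: 0% = median of neutral control wells and 100% = median of positive control wells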
Ecoli rRNA inh = inhibits bacterial ribosomal RNA function over humanized ribosomes; 350,000 tested, 1.6% active; E. coli WT GFP vs humanized-ribosome RFP mutants, fluorescence, 24 h; stronger effect = lower value; DMSO median 0, no signal -100; GFP signal change (wild-type ribosome), % (no concentration beside the values); AID 720706;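 active means significant combined selectivity score with lowered wild-type GFP, culture density cut under 30%, mutant RFP and density less affected; inactive means any of these conditions unmet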
PGC1a acetyl inh = PGC1a acetylation modulation, inhibitor mode. U2OS PGC1a acetylation, AlphaScreen anti-acetyl-lysine; with virally co-expressed GCN5 acetyltransferase. inhibition, % at 15.6 µM. 350,000 tested, 0.17% active;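 active means every replicate shows inhibition of at least 40%; inconclusive means mean inhibition at least 40% but some replicate below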;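 further: 0% = neutral control wells and 100% = positive control wells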
* hit, by the source's call; i = inactive; ? = inconclusive; . = not tested or not shown; [ ] = another dose, or the depositor's remark.

SMILES | FN deposition inh | Env fusion inh | PglD DTNB | DENV2 CPE | Ecoli rRNA inh | PGC1a acetyl inh
Cc1ccc(N(NC(=O)C(O)(c2ccccc2)c2ccccc2)C(=O)CCl)cc1 | 5.7 | 70.2* | . | . | . | .
COc1ccc2c3c([nH]c2c1)[C@@H](CO)N(S(C)(=O)=O)CC31CCN(CC2CCCC2)CC1 | 0.0 | . | . | 53.8* | 0.6 | -6.9
O=C(NCCOC(=O)Nc1cccc2ccccc12)OCc1ccccc1 | 3.6 | 27.5 | -2.2 | 7.6 | -33.5* | 1.8
CNC(=O)N(O)C1N(/N=C/c2ccccc2O)C(=S)SC1(C)C (centres undefined) | 4.4 | -2.0 | . | -3.2 | 1.4 | 9.7
Cc1cc(S(=O)(=O)Nc2ccc3ccccc3c2)c(C)s1 | . | . | 1.8 | . | -50.6* | -58.3
Cc1ccc(C(=O)OCC(=O)N2c3ccccc3NC(=O)C2(C)C)cc1S(=O)(=O)N1CCCCC1 | -17.7 | 59.1* | -1.9 | -4.9 | -3.6 | -3.5
COc1cccc(C2CC(c3ccc(Br)cc3)=NN2C(=O)c2ccncc2)c1OC (centres undefined) | . | 16.3 | . | -5.7 | -35.3* | -22.5
CCCCn1nc(C(=O)Nc2ccc(-n3cnnn3)cc2)c2ccccc2c1=O | 1.8 | 8.6 | -7.6 | 57.3* | 8.2 | 0.8
COC(=O)[C@H](Cc1ccccc1)N(C)S(=O)(=O)c1cccc(S(=O)(=O)N(C)[C@@H](Cc2ccccc2)C(=O)OC)c1 | -6.0 | 9.4 | -0.1 | -7.4 | -2.0 | -55.4
CN(C)C(=O)c1ccc(-c2ccc3c(c2)[C@@H]2[C@@H](CCN2C(=O)C2CCCC2)[C@@H](CO)N3C)cc1 | -4.3 | . | . | 65.0* | -2.3 | 1.9
CC(C)NC(=O)Nc1ccc2c(c1)C(=O)N([C@H](C)CO)C[C@@H](C)[C@H](CN(C)CC1CC1)OCCCC[C@H](C)O2 | . | 13.0[16.7 µM] | -3.7 | -3.7 | 2.1 | -1.7
CCN(C[C@H]1N[C@@H](CO)[C@@H]1c1ccc(-c2cccc(F)c2)cc1)C(=O)COC | -4.2 | . | -0.6 | -3.1 | -1.0 | 8.3
COC(CN(C(=O)CCl)C(C(=O)NC1CCCCC1)c1ccc(Cl)cc1)OC (centres undefined) | 2.8 | -3.9 | -1.0 | -1.4 | 3.3 | 19.0
Cc1ccc2[nH]c3c(Cl)ncnc3c2c1 | 3.3 | -35.6 | 7.9 | 6.1 | -29.3* | 22.4
COCc1cc(C)nc(OCC(=O)N/N=C/c2ccc(-c3cc([N+](=O)[O-])ccc3C)o2)c1C#N | -5.7 | 64.0* | 7.7 | . | . | 9.3
O=S(=O)(NCCC1=CCCCC1)c1ccc(Br)cc1 | -7.9 | -2.6 | -3.4 | 119.3* | -60.3 | .
NC(=O)c1cc(Cl)cn(-c2ccccc2)c1=O | 2.4 | 5.5 | -4.3 | 82.5* | 11.5 | -3.6
C[C@@H]1CCCCO[C@@H](CN(C)S(C)(=O)=O)[C@H](C)CN([C@@H](C)CO)C(=O)c2cc(NS(=O)(=O)c3ccc(Cl)cc3)ccc2O1 | -1.4 | 15.3[16.7 µM] | 4.9 | 83.8* | -3.2 | -14.9
C=CC[N+]1(CC#Cc2ccccc2)CCCC1 | -4.2 | -6.4 | . | -1.3 | 18.8 | 9.8
C[C@@H](NC(=O)C[C@H]1C[C@@H]2c3cc(NC(=O)c4cccnc4)ccc3O[C@@H]2[C@H](CO)O1)c1ccccc1 | . | 13.5[16.7 µM] | -0.6 | -5.5 | 3.3 | -2.3
COc1ccc(S(=O)(=O)Nc2ccc3c(c2)CC(=O)N([C@@H](C)CO)C[C@@H](C)[C@@H](CN(C)S(C)(=O)=O)O3)cc1 | 2.4 | 2.4[16.7 µM] | 0.1 | -5.4 | 6.9 | -9.8
COc1ccc(CN(C)Cc2c(O)ccc3cc(Br)ccc23)cc1OC | -8.4 | 34.5 | -1.3 | -1.5 | -23.2* | 30.4
CCOc1ccc(-c2cc(N)n(S(=O)(=O)c3cccc4nsnc34)n2)cc1 | -7.2 | 63.8* | -2.2 | 0.6 | -2.1 | 6.3
COc1ccc(CCN(C)CCc2ccc(OC)c(OC)c2)cc1OC | 14.3 | 13.2 | 0.4 | -13.3 | . | .
COc1ccc(CN(C)C[C@@H]2Oc3ccc(NC(=O)CCN4CCOCC4)cc3CC(=O)N([C@@H](C)CO)C[C@H]2C)cc1 | . | . | 3.8 | 0.9 | 0.9 | -1.6
SMILES | FN deposition inh | Env fusion inh | PglD DTNB | DENV2 CPE | Ecoli rRNA inh | PGC1a acetyl inh
COc1ccccc1C(=O)N1C[C@H]2[C@@H](c3ccccc31)[C@H](CO)N2C(=O)Cc1cccnc1 | . | . | 5.3 | -5.0 | 4.0 | -0.9
COc1ccc(CC(N)c2csc(Nc3nncc4ccccc34)n2)cc1 (centres undefined) | -5.0 | 58.1* | -9.5 | 8.7 | 9.7 | -6.7
COc1cccc(C(=O)Nc2ccc3c(c2)OC[C@H](C)N(CC2CC2)C[C@H](C)[C@H](OC)CN(C)C3=O)c1 | 5.3 | . | -1.4 | 13.0 | -1.5 | 0.8
CN(C)c1ccnc2c[cH-]cc12.[Fe].c1ccc(-[c-]2[c-](-c3ccccc3)[c-](-c3ccccc3)[c-](-c3ccccc3)[c-]2-c2ccccc2)cc1 (centres undefined) | 6.3 | 57.4* | -2.2 | -8.3 | 33.7 | 0.8
CO[C@@H]1CN(C)C(=O)c2ccc(NC(=O)Nc3ccc(Cl)cc3)cc2OC[C@H](C)N(C)C[C@@H]1C | -1.2 | -6.6[16.7 µM] | 4.0 | -0.7 | -1.3 | .
O=C(N/N=C/c1cc2c(cc1Cl)OCO2)c1cc(-c2ccccc2)n[nH]1 | . | -36.9 | -3.7 | -4.8 | -23.9* | 3.4
C[C@H]1CN([C@@H](C)CO)C(=O)Cc2cc(NC(=O)Nc3ccccc3)ccc2O[C@@H]1CN(C)C(=O)Nc1ccc2c(c1)OCO2 | . | -14.9[16.7 µM] | -2.1 | . | 2.0 | -33.2
CCc1nc2c(OCc3cccc(Cl)c3)cccn2c1N(C)C(=O)c1ccco1 | 2.2 | i | -4.2 | 22.7* | -5.9 | 23.8
Cc1c(NC(=O)c2cccc(NC(=O)COc3ccccc3)c2)c(=O)n(-c2ccccc2)n1C | 12.1 | 0.5 | -0.9 | -7.3 | 0.3 | 5.0
CO[C@H]1CN(C)C(=O)c2cc(NC(=O)C3CCOCC3)ccc2OC[C@H](C)N(Cc2nccs2)C[C@H]1C | 0.5 | 74.3* | -0.3 | -0.9 | 1.1 | -5.2
CCc1ccc(NC(=O)C(C)OC(=O)Cn2[nH]c(=O)c3ccccc3c2=O)cc1 (centres undefined) | 1.2 | -1.4 | 0.7 | 59.7* | 3.0 | 4.4
CC(C)NC(=O)N(C)C[C@@H]1Oc2ccc(NS(C)(=O)=O)cc2C(=O)N([C@@H](C)CO)C[C@@H]1C | -8.0 | 20.3[16.7 µM] | -0.6 | 20.4* | 3.5 | -0.7
Cc1ccc(S(=O)(=O)N(C)C[C@H]2Oc3ncc(C#CC4(O)CCCC4)cc3C(=O)N([C@@H](C)CO)C[C@@H]2C)cc1 | -9.7 | -2.0[16.7 µM] | 3.2 | 8.5 | -0.5 | 1.8
COC(=O)CC1(C(=O)OC)Oc2ccc(Br)cc2C(=O)N1c1cccc(Cl)c1Cl (centres undefined) | 5.5 | 65.4* | . | -0.1 | -13.1 | .
COc1ccc(/C=C/c2cccc[n+]2C)c(O)c1 | -6.7 | 8.1 | 0.7 | 1.3 | 6.6 | -2.2
O=C(Nc1cc(F)ccc1F)N[C@H]1CC[C@@H](CCNC(=O)c2cnccn2)O[C@H]1CO | 0.6 | -8.0[16.7 µM] | 2.4 | -1.3 | -0.3 | 8.0
CCOC(=O)N1CCC(n2c(SCC(=O)N3CCCC3)nc3ccccc3c2=O)CC1 | 4.5 | 0.7 | -2.7 | . | . | .
CN(C)C(=O)C[C@@H]1C[C@@H]2c3cc(NS(=O)(=O)c4ccc(F)cc4)ccc3O[C@@H]2[C@@H](CO)O1 | 1.5 | 70.3*[16.7 µM] | 8.2 | 2.0 | -0.6 | -0.3
